The source made the active and inactive calls. The calls are words filed in the database; no cut-off is given here.
What was measured:
[1] = target: T1, Peroxisome proliferator-activated receptor gamma (Homo sapiens) (UniProt P37231); assay: Agonist activity at human PPAR-gamma expressed in HEK293 cells at 30 uM after 18 hrs by luciferase reporter gene assay relative to control
T1 sequence (whole entry): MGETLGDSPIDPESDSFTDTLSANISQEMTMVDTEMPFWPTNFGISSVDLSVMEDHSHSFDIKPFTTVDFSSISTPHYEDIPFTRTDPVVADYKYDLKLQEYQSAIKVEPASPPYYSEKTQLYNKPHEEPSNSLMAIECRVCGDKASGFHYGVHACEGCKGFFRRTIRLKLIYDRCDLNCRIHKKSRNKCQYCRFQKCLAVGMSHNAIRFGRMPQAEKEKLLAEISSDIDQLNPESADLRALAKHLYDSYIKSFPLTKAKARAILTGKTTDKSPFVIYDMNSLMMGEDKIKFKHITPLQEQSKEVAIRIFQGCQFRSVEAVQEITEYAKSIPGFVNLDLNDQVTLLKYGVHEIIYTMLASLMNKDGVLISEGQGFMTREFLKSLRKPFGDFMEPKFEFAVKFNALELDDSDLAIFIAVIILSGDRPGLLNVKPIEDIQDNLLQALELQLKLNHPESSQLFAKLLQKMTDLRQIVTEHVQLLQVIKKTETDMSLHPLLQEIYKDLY

[2] = target: T1, Peroxisome proliferator-activated receptor gamma (Homo sapiens); assay: Agonist activity at human PPAR-gamma expressed in HEK293 cells at 30 uM after 18 hrs by luciferase reporter gene assay in presence of T0070907
[3] = target: T1, Peroxisome proliferator-activated receptor gamma (Homo sapiens); assay: Transactivation of human PPAR-gamma expressed in HEK293 cells after 18 hrs by luciferase reporter gene assay relative to control; format: cell-based
Method in brief: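 HEK-293 cells transiently co-transfected by calcium phosphate with full-length human PPARγ expression plasmid (pSG5-PL-hPPAR-gamma1), tk-PPREx3-luc reporter and EGFP internal control. Cells were reseeded and treated for 18 h, with 0.1% DMSO as vehicle. Luciferase was normalized to EGFP fluorescence and expressed as fold induction over vehicle. Means ± SD of three independent experiments, each in quadruplicate.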

[4] = target: T1, Peroxisome proliferator-activated receptor gamma (Homo sapiens); assay: Reduction of pioglitazone-mediated human PPAR-gamma activation expressed in HEK293 cells after 18 hrs by luciferase reporter gene assay; format: cell-based
Method in brief: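 Co-treatment assay in human PPARγ/tk-PPREx3-luc/EGFP-transfected HEK-293 cells. Pioglitazone at varied concentrations was applied with or without 30 μM compound for 18 h, with DMSO vehicle at 0.1%. Luciferase was normalized to EGFP fluorescence and expressed as fold over vehicle. Means ± SD of three independent experiments in quadruplicate.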

Compound | Activity [1] | other results
COc1cc([C@H]2Oc3ccc([C@H]4Oc5cc(O)cc(O)c5C(=O)[C@@H]4O)cc3O[C@@H]2CO)ccc1O | – | fold change (FC) [1]: 2.08; Activity [2]: inactive; Activity [3]: Dose-dependent effect; Activity [4]: Active
O=C1c2c(O)cc(O)cc2O[C@H](c2ccc(O)c(O)c2)[C@H]1O | inactive | –
COc1cc([C@@H]2[C@H]3CO[C@@]4(O)C(=O)[C@@H]2C=C([C@H]2Oc5cc(O)cc(O)c5C(=O)[C@@H]2O)[C@@H]34)ccc1O | inactive | –

Continued, in another order:

Activity [1] | Compound | other results
inactive | COc1cc([C@@H]2Oc3cc([C@H]4Oc5cc(O)cc(O)c5C(=O)[C@@H]4O)ccc3O[C@H]2CO)ccc1O | –
inactive | COc1cc([C@H]2Oc3cc([C@H]4Oc5cc(O)cc(O)c5C(=O)[C@@H]4O)ccc3O[C@@H]2CO)ccc1O | –
inactive | COc1cc(C2Oc3c(O)cc([C@H]4Oc5cc(O)cc(O)c5C(=O)[C@@H]4O)cc3C2CO)ccc1O (stereo not given in full) | –
inactive | COc1cc([C@@H]2Oc3ccc([C@H]4Oc5cc(O)cc(O)c5C(=O)[C@@H]4O)cc3O[C@H]2CO)ccc1O | –

Source: ChEMBL document CHEMBL3232839, “Identification of isosilybin a from milk thistle seeds as an agonist of peroxisome proliferator-activated receptor gamma” (J Nat Prod, 2014)
